Screening results (PubChem)
Most compounds without a hit are left out; they make up all but 2.7% or so of the library.
L929 necroptosis = L929 zVAD cell death inhibition; L929 zVAD necroptosis rescue, ATP luminescence, 24 h; with zVAD 60 µM; viability rescue, % at 10 µM; 220,000 compounds, 0.38% hits; AID 1377;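 active = activation, scaled between plate controls, above about 75%, limit read from the data; inactive = activation under that limit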;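 also: 0% = zVAD with DMSO and 100% = DMSO alone without zVAD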
M18AAP inhibitor = blocks P. falciparum M18 aspartyl aminopeptidase; inhibition, % at 7.35 µM; 290,000 compounds, 1.2% hits; recombinant PfM18AAP, H-Glu-NHMec fluorogenic cleavage;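 active = inhibition above the campaign mean inhibition over all tested compounds plus 3 SD, cut at about 28% in these data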;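 also: 0% = plate median of test compound wells and 100% = 2 mM ZnCl2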
Wee1 stabilizer = blocks degradation of human Wee1 kinase. reporter increase, % at 5 µM. P30291. HeLa Luc-Wee1K328M stability, luciferase luminescence; 100% = proteasome inhibitor MG132 effect. AID 1321. 220,000 compounds, 1.2% hits;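 active = activation above the mean of all tested compounds plus 3 SD, set per screening run, cut at about 8.8% in these data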;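 also: cells exposed to compound for 20 h before luminescence read; 0% = DMSO alone and 100% = MG132 at 30 µM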
Target sequence (P30291 whole entry K328M): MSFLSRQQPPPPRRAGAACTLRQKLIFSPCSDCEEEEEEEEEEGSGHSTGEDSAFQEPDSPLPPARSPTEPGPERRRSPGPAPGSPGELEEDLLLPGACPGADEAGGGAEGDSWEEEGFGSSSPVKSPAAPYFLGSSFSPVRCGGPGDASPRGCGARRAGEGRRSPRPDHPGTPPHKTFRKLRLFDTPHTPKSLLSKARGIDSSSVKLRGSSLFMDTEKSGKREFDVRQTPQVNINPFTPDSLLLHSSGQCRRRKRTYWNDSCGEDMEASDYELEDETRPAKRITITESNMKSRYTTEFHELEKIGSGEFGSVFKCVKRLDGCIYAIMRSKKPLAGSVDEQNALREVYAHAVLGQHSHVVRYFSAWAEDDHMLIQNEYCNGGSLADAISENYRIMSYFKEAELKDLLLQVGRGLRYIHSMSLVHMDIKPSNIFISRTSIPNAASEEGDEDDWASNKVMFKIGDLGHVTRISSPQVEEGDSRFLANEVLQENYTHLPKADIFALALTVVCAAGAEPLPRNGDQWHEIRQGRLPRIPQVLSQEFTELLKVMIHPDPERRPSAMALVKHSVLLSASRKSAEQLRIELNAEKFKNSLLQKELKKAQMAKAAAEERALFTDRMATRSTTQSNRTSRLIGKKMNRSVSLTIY
p97 inhibitor = inhibitors of human p97 ATPase. 220,000 compounds, 0.42% hits. recombinant p97 ATPase, Kinase-Glo ATP luminescence, 3 h. AID 1481. inhibition, % at 8 µM; in the data active = inhibition above about 15%;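 also: 0% = DMSO vehicle and 100% = wells lacking enzyme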
RBBP9 inhibitor = inhibitors of human serine hydrolase RBBP9 | O75884 | recombinant RBBP9, FP-Rh probe fluorescence polarization | inhibition, % at 7.94 µM | 220,000 compounds, 0.2% hits;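 active = inhibition above the campaign mean of all tested compounds plus 3 SD, cut at about 14% in these data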;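 also: plate controls were DMSO wells with RBBP9 for no effect and wells lacking RBBP9 protein for full effect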
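Measured by: FP readout at 525/598 nm; material: recombinant human RBBP9; also added: Serine-hydrolase probe FP-Rh, 375 nM pre-mixing; medium: Tris buffer pH 8.0, NaCl, Pluronic; replication: one well per compound; doses: one concentration, 7.94 µM nominal, 0.794% DMSO; timing: preincubation 30 min plus labeling 45 min at 25 °C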
TNF death inh = inhibitors of TNF-alpha induced necroptosis in Jurkat FADD-/- cells | Jurkat FADD-/- TNF necroptosis rescue, ATP luminescence, 24 h; 0 = TNF only, 100 = no-TNF cells | activation (protection from cell death), % at 10 µM | 220,000 compounds, 0.068% hits;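 active = activation, meaning protection from cell death, of at least 50% relative to plate controls; inactive = activation below 50%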;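 also: necroptosis triggered by 40 ng/mL TNF-alpha added together with compound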
* marks the source's active call; other numbers are inactive results; / = not tested or not shown.

SMILES	L929 necroptosis	M18AAP inhibitor	Wee1 stabilizer	p97 inhibitor	RBBP9 inhibitor	TNF death inh
C/C(CC(=O)NCc1ccco1)=N\NC(=O)C(c1ccccc1)c1ccccc1	77*	8	0	-3	-3	27
CCOC(=O)c1c(NC(=O)CSc2n[nH]c(-c3ccco3)n2)sc(C)c1C	1	31*	-2	2	-6	0
Cc1ccc(CCNS(=O)(=O)c2cc(Br)cnc2N)cc1	/	1	/	/	/	/
Cc1ccc(C2C(C#N)=C(N)SC(N)=C2C#N)o1	0	-1	1	15*	1	-5
Cc1ccn2c(C(=O)NN=C3CCCCCCC3)c(C)nc2c1	-1	5	-4	1	1	1
O=C(Nc1ccc(F)cc1)Nc1ccc([N+](=O)[O-])cn1	7	-9	-3	1	-5	1
CCC1CCCCN1CCCNC(=O)Cn1c(=O)c2cccn2c2cccnc21 (centres undefined)	/	-1	/	/	/	/
COCCNC(=O)C(C)N(c1ccc(OC)cc1)S(C)(=O)=O (centres undefined)	0	-4	10*	-2	-6	0
COC(=O)c1ccccc1S(=O)(=O)C(C)(C)C	0	1	-1	-4	-9	-2
CCOc1nc(Nc2ccc(OC)cc2OC)nc(OCC)n1	/	4	/	/	/	/
COc1cc(CNc2ccc(S(N)(=O)=O)cc2)ccc1OCC(=O)NC1CCCCC1	0	-1	-1	2	-5	2
Cc1ccccc1OCc1occc1C(=O)Nc1cccc(-n2cnnn2)c1	/	-3	/	/	/	/
CCCCCCOc1ccc(C(=O)O)cc1	0	-6	-1	2	0	1
O=C1N/C(=N\N=C\c2ccccn2)SC1Cc1cccc(SC(F)F)c1 (centres undefined)	82*	1	1	2	-4	-15
CCOC(=O)NN1C(=O)c2ccccc2NC1c1ccccc1 (centres undefined)	1	-2	3	-4	-5	-1
CCOC(=O)c1nc(SC)n(C)c1C(=O)OCC	0	-1	-1	4	-5	-1
O=C(COc1cccnc1[N+](=O)[O-])Nc1ccc(S(=O)(=O)N2CCOCC2)cc1	2	-1	-3	-6	-11	0
COC(=O)CC1C(=O)NCCN1C(=O)CSc1nnnn1-c1ccc(Cl)cc1 (centres undefined)	1	-1	-1	6	5	2
Cc1ccccc1NC(=O)c1c(-c2ccccc2)noc1C	0	-10	1	0	-8	0
O=C(Nc1ccccc1)C1=C[C@@H](c2ccccc2)C[C@@H](OCc2ccc(CO)cc2)O1	-1	1	0	2	-2	2
CCSc1nc(=S)cc(C)[nH]1	0	28*	6	3	4	-3
Cc1ccc(-c2c3c([nH]c(=S)c2C#N)CCCC3)o1	0	31*	-3	0	-7	-2
CCCCCN(C(=O)NC(=O)Nn1cnnc1)S(C)(=O)=O	0	28	9.9*	9	-1	-4
O=C1CSC(=S)N1N1C(=O)c2cccc([N+](=O)[O-])c2C1=O	0	43*	0	2	2	1
Fc1ccc2nc(Nc3ccccc3)sc2c1	2	-6	11*	-1	-1	10
SMILES	L929 necroptosis	M18AAP inhibitor	Wee1 stabilizer	p97 inhibitor	RBBP9 inhibitor	TNF death inh
O=C(CN(Cc1ccccc1)C1=NCCS1)c1ccccc1	0	2	5	1	-1	3
COc1ccc2[nH]cc(CCNC(=O)C3CCCO3)c2c1 (centres undefined)	0	-8	11*	-2	0	0
O=C1CCCCN1CCCC(=O)N1CCCC(Nc2ccc(F)c(F)c2)C1 (centres undefined)	/	-1	/	/	/	/
O=[N+]([O-])c1ccc(Nc2ccc(F)cc2)nc1	4	11	1	-5	-1	73*
COc1ccc(N2C(=O)c3ccccc3C2O)cc1 (centres undefined)	/	-1	/	/	/	/
O=S(=O)(Nc1ccccc1)c1ccc2c(c1)CCO2	9	5	-1	8	-8	52*
C/C(=N\NC(=O)CC#N)C1COc2ccccc2O1 (centres undefined)	3	29*	1	1	-10	0
O=[N+]([O-])c1cccnc1N/N=C/c1ccccc1O	10	9	-3	-3	-2	-13
COc1ccc(NC(=O)CSc2nc3ncccc3[nH]2)cc1OC	0	2	11*	-4	3	3
O=C(NC(=S)NNC(=O)c1ccc(Cl)cc1Cl)c1cccnc1	1	38*	-1	4	-7	0
CC(OC(=O)c1cccc(S(=O)(=O)Nc2cccc(C(F)(F)F)c2)c1)C(=O)Nc1ccc2c(c1)OCCO2 (centres undefined)	7	5	9.2*	11	-9	4
O=C(O/N=C(\c1ccccc1)c1ccncc1)c1ccccc1Cl	0	-4	9.6*	-3	-8	0
COc1cccc(/C=N/n2c(COc3ccccc3)n[nH]c2=S)c1OC	/	32*	/	/	/	/
Cn1cnnc1Sc1nc([N+](=O)[O-])nn1C	3	-8	-3	-1	-2	-1
Cc1nc(-c2cn[nH]c2-c2ccc(O)cc2O)cs1	1	7	9.0*	-4	-11	0
CCN=c1scc(-c2ccco2)n1/N=C/c1ccc(OC)c(O)c1	0	17	1	-2	-2	-14
Cn1c(-c2ccccc2)c(CCO)c2ccccc21	0	6	-1	1	1	0
CC(=O)c1ccc(N2CCN(C(=O)CCC(=O)Nc3ccc4nc(N5CCN(C)CC5)cc(C)c4c3)CC2)cc1	/	-1	/	/	/	/
COC(=O)C(Cc1c[nH]c2ccccc12)NC(=O)c1cccs1 (centres undefined)	1	-8	-2	1	0	-2
Cc1cc(-c2ccccc2)nc(N/N=C/c2ccccc2)n1	/	5	/	/	/	/
CCOc1ccc(C(C)NC(=S)NC2CCCCC2)cc1OCC (centres undefined)	0	-1	-2	0	-9	2
CCCC(=O)c1c(NCCO)cc(C)oc1=O	0	-21	8.9*	2	2	1
CCOc1c(O)ccc(/C=C2\SC(=S)NC2=O)c1[N+](=O)[O-]	1	37*	-1	12	13	1
Cc1cccc(-n2c(CNC(=O)c3cccc([N+](=O)[O-])c3C)n[nH]c2=S)c1	0	30*	3	-5	-6	0
O=C(CN1C(=O)c2ccccc2S1(=O)=O)Nc1ccc(S(=O)(=O)N2CCCCC2)cc1	0	4	9.1*	2	-1	-2
Nc1cccc2c1C(=O)N(Cc1cccc(Cl)c1)C2=O	2	-8	11*	-2	-10	1
